Data: ChEMBL document CHEMBL1125137, “Synthesis and structure-activity relationships of N,N'-di-o-tolylguanidine analogues, high-affinity ligands for the haloperidol-sensitive sigma receptor” (J Med Chem, 1990)

Columns and labels:
[1] = molecular target: Glutamate [NMDA] receptor; experiment: (§1) In vitro inhibitory activity against [3H](+)-MK-801 binding to PCP receptor in guinea pig brain membrane homogenates; assay type: cell membranes, Cavia porcellus
How it was run: (§2)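 [3H](+)-MK-801 (97 Ci/mmol) at 1 nM final with guinea pig brain membranes at 150 μg protein/mL. Assay and filtration buffer was 5 mM Tris-HCl pH 7.4. Incubation 4 h at 25 °C. Nonspecific binding measured with 10 μM TCP or MK-801. Bound ligand collected by glass-fiber filtration and counted by scintillation. IC50 taken from displacement curves.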

[2] = molecular target: Glutamate [NMDA] receptor; experiment: In vitro inhibitory activity against [3H]-TCP binding to PCP receptor in guinea pig brain membrane homogenates; assay type: cell membranes, Cavia porcellus
How it was run: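 Displacement of 1.8 nM [3H]TCP (100 Ci/mmol) from guinea pig brain membranes (800 μg protein/mL, 50 mM Tris-HCl pH 7.4). Incubation 45 min at room temperature. Nonspecific binding defined by 10 μM PCP. Vacuum filtration on glass-fiber filters, two washes, scintillation counting. IC50 interpolated from semilog displacement curves.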

[3] = molecular target: Glutamate [NMDA] receptor; experiment: as §1; assay type: cell membranes, Cavia porcellus; how it was run: as §2; remark: listed apart in the source
[4] = molecular target: sigma receptor (guinea pig); experiment: In vitro inhibitory activity against [3H]- (+)-3-PPP binding to sigma receptor in guinea pig brain membrane homogenates

Compound	IC50 [1] [µM]	IC50 [2] [µM]	other results
CC(C)c1ccccc1N=C(N)Nc1ccccc1C(C)C	0.275		
Cc1cccc(NC(=N)Nc2cccc(C)c2)c1	0.33	0.37	
N=C(Nc1ccccc1I)NC1CC2CCC1C2 (stereo not drawn)	> 10		IC50 [3]: > 10 µM
CCc1ccccc1N=C(N)Nc1ccccc1CC	0.82	0.358	
NC1=Nc2ccccc2-c2ccccc2N1	> 10		
NC1=Nc2cccc3cccc(c23)N1			IC50 [3]: > 10 µM
Cc1cccc(C)c1N=C(N)Nc1c(C)cccc1C		32	
Cc1cc([N+](=O)[O-])ccc1NC(N)=Nc1cccc(O)c1		37	
NC(=Nc1ccccc1I)Nc1ccccc1I	0.24	0.21	
NC1=Nc2ccccc2CN1c1ccccc1		> 10	
NC(=Nc1ccccc1-c1ccccc1)NC12CC3CC(CC(C3)C1)C2	> 10		
Cc1ccccc1/N=C(/N)Nc1cccc(O)c1		2.5	
N=C(Nc1ccccc1/C=C/c1ccccc1)NC12CC3CC(CC(C3)C1)C2	3.5		
N=C(NCc1ccccc1)NCc1ccccc1		6.8	
Cc1ccccc1/N=C(\N)NC12CC3CC(C)(CC(C)(C3)C1)C2	2		
Cc1cc([N+](=O)[O-])ccc1NC(=N)Nc1ccc([N+](=O)[O-])cc1C		4.3	
CCCCCCCCN=C(NC1CCCCC1)NC1CCCCC1	> 10		
CN=C(NC1CCCCC1)NC1CCCCC1		> 10	IC50 [3]: > 10 µM
NC1=NCCN1c1ccccc1		> 10	
N=C(Nc1ccccc1CCc1ccccc1)NC12CC3CC(CC(C3)C1)C2	> 10		
Cc1ccccc1/N=C(/N)Nc1ccc(N)cc1C		4.35	
N=C(NC1CCCCC1)NC12CC3CC(CC(C3)C1)C2		> 10	
N=C(Nc1ccccc1/C=C/c1ccccc1)NC1C2CC3CC(C2)CC1C3 (stereo not drawn)	> 10		
N=C(NC1C2CC3CC(C2)CC1C3)NC1C2CC3CC(C2)CC1C3 (stereo not drawn)		> 10	
Cc1ccccc1N/C(N)=N/C1CC[C@@]2(C)C(=CCC3C2CC[C@@]2(C)C3CC[C@@H]2C(C)CCCC(C)C)C1 (stereo partly drawn)	> 10		

Compound	IC50 [1] [µM]	IC50 [2] [µM]	other results
N=C(NC1C[C@H]1c1ccccc1)NC12CC3CC(CC(C3)C1)C2 (stereo partly drawn)	> 10		
N=C(NC1CC2CCC1C2)NC1CC2CCC1C2 (stereo not drawn) [listing 1 of 2 here]	> 10		
CNC(=N)NC		> 10	
CC12CC3CC(C)(C1)CC(/N=C(\N)Nc1ccccc1I)(C3)C2	4		
N=C(Nc1ccccc1I)NC1C2CC3CC(C2)CC1C3 (stereo not drawn)	> 10		
N=C(NC12CC3CC(CC(C3)C1)C2)NC12CC3CC(CC(C3)C1)C2		> 10	
CC(=O)[C@H]1CCC2C3CC=C4CC(/N=C(\N)Nc5ccccc5C)CC[C@]4(C)C3CC[C@@]21C (stereo partly drawn)	> 10		
CC1(C)C2CCC1(C)C(/N=C(\N)Nc1ccccc1I)C2 (stereo not drawn)	> 10		
NC(=Nc1ccccc1I)NC12CC3CC(CC(C3)C1)C2	> 10		
N=C(NC1CC2CCC1C2)NC1CC2CCC1C2 (stereo not drawn) [listing 2 of 2 here]	5		
CC(C)(C)/N=C(\N)Nc1ccccc1I	> 9.6		
N=C(Nc1ccccc1/C=C/c1c(F)c(F)c(F)c(F)c1F)NC12CC3CC(CC(C3)C1)C2	> 10		
CC12CC3CC(C)(C1)CC(/N=C(\N)Nc1ccccc1/C=C/c1ccccc1)(C3)C2	> 10		
N=C(Nc1ccccc1)Nc1ccccc1		3.45	
CCc1ccc(NC(=N)Nc2ccc(CC)cc2)cc1	10.3		
Cc1cc(N)ccc1N=C(N)Nc1cccc(O)c1	> 10		
CC(C)(C)c1ccccc1N=C(N)Nc1ccccc1C(C)(C)C	38.3		
N/C(=N\c1ccccc1[N+](=O)[O-])NC12CC3CC(CC(C3)C1)C2	> 10		
Cc1ccccc1N=C(N)Nc1ccccc1N		12	
Cc1ccccc1/N=C(/N)Nc1c(C)cccc1C		1.9	
CCc1cccc(NC(=N)Nc2cccc(CC)c2)c1	0.168	0.082	
N=C(Nc1ccccc1I)Nc1ccccc1/C=C/c1ccccc1	> 10		
ONC(=NC1CCCCC1)NC1CCCCC1		> 10	
Cc1ccccc1N=C(N)NC1CCCCC1	10	> 10	
Cc1cc(N)ccc1NC(=N)Nc1ccc(N)cc1C		> 100	

Compound	IC50 [1] [µM]	IC50 [2] [µM]	other results
Cc1ccccc1N=C(N)Nc1ccccc1I		2.05	
Cc1cc(Br)ccc1N=C(N)Nc1ccc(Br)cc1C		> 10	
CCCc1cccc(NC(=N)Nc2cccc(CCC)c2)c1	2.11		
N=C(Nc1cccc2ccccc12)Nc1cccc2ccccc12	0.134		
N=C(N)N(c1ccccc1)c1ccccc1			IC50 [4]: > 100 µM
Cc1ccccc1NC(N)=NC1CC2CCC1(C)C2(C)C (stereo not drawn)	5		
CCCCNC(=N)NCCCC		49	
NC(=Nc1ccc(Br)cc1)Nc1ccc(Br)cc1		34	
Cc1ccccc1/N=C(\N)NC1C2CC3CC(C2)CC1C3 (stereo not drawn)	> 10		
N=C(Nc1ccccc1C(F)(F)F)Nc1ccccc1C(F)(F)F		4.15	
NC(=Nc1ccccc1-c1ccccc1)Nc1ccccc1-c1ccccc1	> 10		
Cc1ccc(N=C(N)Nc2ccc(C)cc2)cc1	13.3	31	
CC(C)c1ccc(NC(=N)Nc2ccc(C(C)C)cc2)cc1	26.8		
Cc1ccccc1NC(N)=Nc1ccccc1[N+](=O)[O-]		2.1	
Cc1ccccc1NC(N)=NC1CC2CCC1C2 (stereo not drawn)	> 10		IC50 [3]: > 10 µM
Cc1ccccc1/N=C(/N)Nc1ccc([N+](=O)[O-])cc1C		5.7	
Cc1ccccc1/N=C(\N)NC12CC3CC(CC(C3)C1)C2		32	
NC(=NC1CCCCC1)NC1CCCCC1		> 10	
CC(C)c1cccc(NC(=N)Nc2cccc(C(C)C)c2)c1	0.498		
N=C1N(c2ccccc2)CCN1c1ccccc1	> 10		
NC(=Nc1ccccc1-c1ccccc1)Nc1cccc2ccccc12	> 10		
Cc1ccccc1/N=C(/N)Nc1ccccc1/C=C/c1ccccc1	> 10		
Cc1ccccc1NC(=N)Nc1ccccc1C [DITOLYLGUANIDINE]	10.7	7.8	
